What was measured:
Mus musculus [1] = assay: Suppressive blood schizonticidal antimalarial activity evaluated in the trophozoite-induced Plasmodium berghei infection in mice (Mus musculus) at a dose 80 mg/kg given as no. of cures; format: functional
How it was run: (§1)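 Run at the Rane Laboratory with blood-induced P. berghei infections in mice, five animals per group. A cure is a mouse surviving to 60 days postinfection. Deaths before day 6 are recorded separately as toxic deaths. Activity is scored from the increase in mean survival time over untreated controls, and counts as active when treated MST is more than twice control MST.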

Mus musculus [2] = assay: Suppressive blood schizonticidal antimalarial activity evaluated in the trophozoite-induced Plasmodium berghei infection in mice (Mus musculus) at a dose 10 mg/kg given as no. of cures; format: functional; how it was run: as §1
Mus musculus [3] = assay: Suppressive blood schizonticidal antimalarial activity evaluated in the trophozoite-induced Plasmodium berghei infection in mice (Mus musculus) at a dose 2.5 mg/kg; format: functional
How it was run: (§2)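 Run at the Rane Laboratory in mice infected with blood-induced P. berghei, five animals per group. Activity is the increase in mean survival time over untreated infected controls. A compound counts as active when treated-group MST is more than twice the control MST. Cures are mice surviving at 60 days postinfection.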

Plasmodium cynomolgi [4] = assay: Cures in Plasmodium cynomolgi infected Rhesus monkeys (Macaca mulatta) on 0.316 mg/kg/day after 7 days; cured 0 of 1; format: functional
Plasmodium cynomolgi [5] = assay: Cures in Plasmodium cynomolgi infected Rhesus monkeys (Macaca mulatta) on 10.0 mg/kg/day after 7 days; format: functional, organism-based
Plasmodium berghei [6] = assay: Suppressive blood schizonticidal antimalarial activity evaluated in the trophozoite-induced Plasmodium berghei infection in mice (Mus musculus) at a dose 640 mg/kg given as number of toxic deaths; format: toxicity, organism-based; parameters: dose 640 mg/kg; settings: in vivo
How it was run: (§3)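 Rane Laboratory mouse test with blood-induced P. berghei infection, five mice per group. Toxic deaths are deaths occurring before the 6th day postinfection.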

Mus musculus [7] = assay: Suppressive blood schizonticidal antimalarial activity evaluated in the trophozoite-induced Plasmodium berghei infection in mice (Mus musculus) at a dose 20 mg/kg given as no. of cures; format: functional; how it was run: as §1
Plasmodium cynomolgi [8] = assay: Cures in Plasmodium cynomolgi infected Rhesus monkeys (Macaca mulatta) on 1 mg/kg/day after 7 days; cured 1 of 1; format: functional
Mus musculus [9] = assay: Suppressive blood schizonticidal antimalarial activity evaluated in the trophozoite-induced Plasmodium berghei infection in mice (Mus musculus) at a dose 160 mg/kg given as no. of cures; format: functional; how it was run: as §1
Plasmodium berghei [10] = assay: Blood schizonticidal activity in trophozoite-induced Plasmodium berghei infected mice (Mus musculus) at 40 mg/kg; numbers cured; format: functional; how it was run: as §1
Mus musculus [11] = assay: Suppressive blood schizonticidal antimalarial activity evaluated in the trophozoite-induced Plasmodium berghei infection in mice (Mus musculus) at a dose 320 mg/kg; format: functional; how it was run: as §2
Mus musculus [12] = assay: Suppressive blood schizonticidal antimalarial activity evaluated in the trophozoite-induced Plasmodium berghei infection in mice (Mus musculus) at a dose 5 mg/kg; format: functional; parameters: unit not given beside the values; how it was run: as §2
Mus musculus [13] = assay: Suppressive blood schizonticidal antimalarial activity evaluated in the trophozoite-induced Plasmodium berghei infection in mice (Mus musculus) at a dose 80 mg/kg; format: functional; parameters: unit not given beside the values; how it was run: as §2
Mus musculus [14] = assay: Suppressive blood schizonticidal antimalarial activity evaluated in the trophozoite-induced Plasmodium berghei infection in mice (Mus musculus) at a dose 160 mg/kg; format: functional; how it was run: as §2
Mus musculus [15] = assay: Suppressive blood schizonticidal antimalarial activity evaluated in the trophozoite-induced Plasmodium berghei infection in mice (Mus musculus) at a dose 40 mg/kg; format: functional; parameters: unit not given beside the values; how it was run: as §2
Plasmodium cynomolgi [16] = assay: Cures in Plasmodium cynomolgi infected Rhesus monkeys (Macaca mulatta) on 0.1 mg/kg/day after 7 days (x7); cured 0 of 2; format: functional
Plasmodium cynomolgi [17] = assay: Cures in Plasmodium cynomolgi infected Rhesus monkeys (Macaca mulatta) on 1 mg/kg/day after 7 days; cured 2 of 2; format: functional
Plasmodium berghei [18] = assay: Blood schizonticidal antimalarial activity in the trophozoite-induced Plasmodium berghei infection in mice (Mus musculus) at 20 mg/kg; format: functional; parameters: unit not given beside the values; how it was run: as §2
Mus musculus [19] = assay: Suppressive blood schizonticidal antimalarial activity evaluated in the trophozoite-induced Plasmodium berghei infection in mice (Mus musculus) at a dose 10 mg/kg; format: functional; how it was run: as §2
Mus musculus [20] = assay: Suppressive blood schizonticidal antimalarial activity evaluated in the trophozoite-induced Plasmodium berghei infection in mice (Mus musculus) at a dose 320 mg/kg given as no. of toxic deaths; format: functional; how it was run: as §3
Mus musculus [21] = assay: Suppressive blood schizonticidal antimalarial activity evaluated in the trophozoite-induced Plasmodium berghei infection in mice (Mus musculus) at a dose 160 mg/kg given as no. of toxic deaths; format: functional; how it was run: as §3
Mus musculus [22] = assay: Suppressive blood schizonticidal antimalarial activity evaluated in the trophozoite-induced Plasmodium berghei infection in mice (Mus musculus) at a dose 640 mg/kg given as no. of cures; format: functional; how it was run: as §1
Plasmodium cynomolgi [23] = assay: Cures in Plasmodium cynomolgi infected Rhesus monkeys (Macaca mulatta) on 1 mg/kg/day after 7 days; cured 0 of 1; format: functional
Plasmodium cynomolgi [24] = assay: Cures in Plasmodium cynomolgi infected Rhesus monkeys (Macaca mulatta) on 0.1 mg/kg/day after 7 days; cured 0 of 1; format: functional
Mus musculus [25] = assay: Suppressive blood schizonticidal antimalarial activity evaluated in the trophozoite-induced Plasmodium berghei infection in mice (Mus musculus) at a dose 320 mg/kg given as number of cures; format: functional; how it was run: as §1
Mus musculus [26] = assay: Suppressive blood schizonticidal antimalarial activity evaluated in the trophozoite-induced Plasmodium berghei infection in mice (Mus musculus) at a dose 5 mg/kg given as no. of cures; format: functional; how it was run: as §1
Mus musculus [27] = assay: Suppressive blood schizonticidal antimalarial activity evaluated in the trophozoite-induced Plasmodium berghei infection in mice (Mus musculus) at a dose 80 mg/kg given as no. of toxic deaths; format: functional; how it was run: as §3
Plasmodium cynomolgi [28] = assay: Cures in Plasmodium cynomolgi infected Rhesus monkeys (Macaca mulatta) on 0.316 mg/kg/day after 7 days; cures 2 of 2; format: functional
Plasmodium cynomolgi [29] = assay: Cures in Plasmodium cynomolgi infected Rhesus monkeys (Macaca mulatta) on 0.316 mg/kg/day after 7 days; cured 0 of 2; format: functional
Plasmodium cynomolgi [30] = assay: Cures in Plasmodium cynomolgi infected Rhesus monkeys (Macaca mulatta) on 10.0 mg/kg/day after 7 days; cured 1 of 1; format: functional

Row | SMILES | Cures (Mus musculus [1]) | Delta MST (Mus musculus [3]) | Toxic deaths (Plasmodium berghei [6]) | Cures (Mus musculus [7]) | Cures/no. of animals (Plasmodium cynomolgi [8]) | Cures (Plasmodium berghei [10]) | Delta MST (Mus musculus [12]) | Delta MST (Mus musculus [15]) | Cures/no. of animals (Plasmodium cynomolgi [16]) | Delta MST (Plasmodium berghei [18]) | Delta MST (Mus musculus [19]) | Toxic deaths (Mus musculus [20]) | Toxic deaths (Mus musculus [21]) | other results
1 | CCCCCCCCOc1c(OC)cc(NC(C)CCCN)c2nccc(C)c12 (centres undefined) | 5 | 7.8 | 2 | 5 | 1 | 5 | 12 |  |  |  |  |  |  | Cures (Mus musculus [2]): 5; Cures/no. of animals (Plasmodium cynomolgi [4]): 0; Cures/no. of animals (Plasmodium cynomolgi [5]): Toxic; Cures (Mus musculus [9]): 2; Delta MST (Mus musculus [11]): 0.4
2 | CCCCCCCCOc1c(OC)cc(NC(C)CCCN)c2ncccc12 (centres undefined) |  |  | 1 |  |  |  |  | 6.7 | 0 | 2.9 |  |  |  | Delta MST (Mus musculus [13]): 8.1; Delta MST (Mus musculus [14]): 12.1; Cures/no. of animals (Plasmodium cynomolgi [4]): 0; Cures/no. of animals (Plasmodium cynomolgi [17]): 2; Delta MST (Mus musculus [11]): 6.3
3 | CCCCC(C)Oc1c(OC)cc(NC(C)CCCN)c2ncc(C)cc12 (centres undefined) | 1 |  | 5 | 2 | 1 | 3 |  |  |  |  | 6.1 | 5 | 5 | 
4 | CCCCCCCCCCCCOc1c(OC)cc(NC(C)CCCN)c2nccc(C)c12 (centres undefined) |  |  |  |  |  |  |  | 6.4 |  | 3.2 | 2 |  |  | Delta MST (Mus musculus [13]): 7.6; Cures (Mus musculus [22]): 5; Cures/no. of animals (Plasmodium cynomolgi [23]): 0; Cures/no. of animals (Plasmodium cynomolgi [24]): 0; Cures (Mus musculus [25]): 5; Cures (Mus musculus [9]): 4
5 | COc1cc(NC(C)CCCN)c2ncccc2c1OCC(F)(F)F (centres undefined) |  |  |  |  | 1 |  |  |  |  |  |  |  |  | Cures/no. of animals (Plasmodium cynomolgi [4]): 0
6 | COc1cc(NC(C)CCCN)c2nccc(C)c2c1OCCCCOc1ccccc1 (centres undefined) |  | 8 | 5 | 5 |  | 5 |  |  | 0 |  | 10.2 | 5 | 5 | Cures (Mus musculus [26]): 1; Toxic deaths (Mus musculus [27]): 5
7 | CCCCOc1c(OC)cc(NC(C)CCCN)c2nccc(C)c12 (centres undefined) |  |  | 5 | 5 | 1 | 3 |  |  | 0 |  | 11 | 5 | 5 | Toxic deaths (Mus musculus [27]): 4; Cures/no. of animals (Plasmodium cynomolgi [28]): 2
8 | COc1cc(NC(C)CCCN)c2nccc(C)c2c1OCCCCCCOc1ccccc1 (centres undefined) | 4 |  | 2 | 4 | 1 | 5 | 7.3 |  |  |  |  | 2 |  | Cures (Mus musculus [2]): 2; Cures/no. of animals (Plasmodium cynomolgi [24]): 0; Cures (Mus musculus [9]): 2; Cures/no. of animals (Plasmodium cynomolgi [29]): 0
9 | COc1cc(NC(C)CCCN)c2nccc(C)c2c1OC1CCCC1 (centres undefined) | 1 | 6.1 | 5 | 1 |  | 2 | 6.9 |  | 0 |  | 6.9 | 5 | 5 | Cures/no. of animals (Plasmodium cynomolgi [5]): Toxic; Cures/no. of animals (Plasmodium cynomolgi [17]): 2; Cures/no. of animals (Plasmodium cynomolgi [28]): 2
10 | CCCC(CC)Oc1c(OC)cc(NC(C)CCCN)c2ncc(C)cc12 (centres undefined) | 1 |  | 5 |  |  | 1 |  |  |  | 5.3 |  | 5 | 4 | Cures/no. of animals (Plasmodium cynomolgi [23]): 0; Cures/no. of animals (Plasmodium cynomolgi [24]): 0
11 | COc1cc(NC(C)CCCN)c2nc(C)ccc2c1 (centres undefined) |  |  | 5 |  |  |  |  | 5.5 |  | 3.1 |  | 1 |  | Delta MST (Mus musculus [13]): 7.3; Delta MST (Mus musculus [14]): 8.3
12 | CCOc1c(OC)cc(NC(C)CCCN)c2ncccc12 (centres undefined) |  |  | 5 |  |  |  |  | 0.3 |  |  |  |  | 3 | 
13 | COc1cc(NC(C)CCCN)c2nccc(C)c2c1OCC1CCCCC1 (centres undefined) | 1 | 9.2 | 5 | 4 |  | 3 | 7.8 |  |  |  |  | 4 |  | Cures (Mus musculus [2]): 1; Cures/no. of animals (Plasmodium cynomolgi [24]): 0; Cures/no. of animals (Plasmodium cynomolgi [4]): 0; Cures/no. of animals (Plasmodium cynomolgi [30]): 1; Cures/no. of animals (Plasmodium cynomolgi [17]): 2
14 | CCCCCCCCCCOc1c(OC)cc(NC(C)CCCN)c2ncccc12 (centres undefined) |  |  |  |  |  |  |  | 0.1 |  | 0.1 |  |  |  | Delta MST (Mus musculus [13]): 2.9; Delta MST (Mus musculus [14]): 5.7; Cures (Mus musculus [22]): 2; Cures/no. of animals (Plasmodium cynomolgi [23]): 0; Cures/no. of animals (Plasmodium cynomolgi [30]): 1; Delta MST (Mus musculus [11]): 9.3
15 | CCCCCCCCCOc1c(OC)cc(NC(C)CCCN)c2nccc(C)c12 (centres undefined) | 5 | 7.9 |  | 3 | 1 | 5 | 9.7 |  | 0 |  |  |  |  | Cures (Mus musculus [2]): 2; Cures (Mus musculus [22]): 4; Cures (Mus musculus [25]): 4; Cures/no. of animals (Plasmodium cynomolgi [5]): Toxic; Cures (Mus musculus [9]): 4; Cures/no. of animals (Plasmodium cynomolgi [29]): 0
